ABCB6 inh MLPCN = inhibitors of human ABC transporter ABCB6. K562-ABCB6 porphyrin accumulation, flow cytometry, 1 h; stronger effect = lower value. fluorescence ratio to DMSO, % at 10 µM. 0.19% of 360,000 active;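 active = fluorescence ratio to DMSO below 75%, the collection mean minus 3 SD; inconclusive = too few cells collected in the well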;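 note: signal is porphyrin accumulated inside mitochondria; 100% equals median channel fluorescence of DMSO control wells; lower ratio means ABCB6 inhibition with less porphyrin fluorescence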
Target sequence (Q9NP58 whole entry, looked up): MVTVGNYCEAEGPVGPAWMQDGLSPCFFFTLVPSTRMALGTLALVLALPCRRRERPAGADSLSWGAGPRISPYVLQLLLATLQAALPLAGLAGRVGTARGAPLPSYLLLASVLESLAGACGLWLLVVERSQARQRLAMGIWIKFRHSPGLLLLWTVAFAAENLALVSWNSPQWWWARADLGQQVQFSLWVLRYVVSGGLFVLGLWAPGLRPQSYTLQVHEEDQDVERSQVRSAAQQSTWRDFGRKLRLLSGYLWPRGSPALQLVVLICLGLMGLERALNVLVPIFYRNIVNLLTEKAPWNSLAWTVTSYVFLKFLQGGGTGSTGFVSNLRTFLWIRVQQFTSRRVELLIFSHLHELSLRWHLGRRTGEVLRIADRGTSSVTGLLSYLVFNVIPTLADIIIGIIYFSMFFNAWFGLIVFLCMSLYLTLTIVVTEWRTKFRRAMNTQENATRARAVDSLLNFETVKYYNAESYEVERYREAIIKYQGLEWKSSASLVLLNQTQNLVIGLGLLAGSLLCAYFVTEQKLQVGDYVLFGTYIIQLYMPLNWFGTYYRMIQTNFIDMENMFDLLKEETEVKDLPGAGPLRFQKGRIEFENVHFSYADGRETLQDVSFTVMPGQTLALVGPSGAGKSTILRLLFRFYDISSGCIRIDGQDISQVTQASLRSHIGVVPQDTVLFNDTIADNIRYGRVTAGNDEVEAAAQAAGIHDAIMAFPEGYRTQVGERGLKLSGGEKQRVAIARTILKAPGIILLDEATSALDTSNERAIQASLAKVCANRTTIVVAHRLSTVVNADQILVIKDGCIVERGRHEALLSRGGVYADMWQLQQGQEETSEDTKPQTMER
Arr AP2 block = blocks beta-arrestin peptide binding to AP2 adaptin | 0.31% of 340,000 active | inhibition, % at 10 µM | FITC-arrestin peptide / GST-AP2 beads, flow cytometry; AP2 beta2 appendage carries R879A mutation;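 active = inhibition above a set limit, near 3 SD of compounds lacking own fluorescence, cut at about 54% in these data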;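 note: plate controls were DMSO wells for no effect and 5 µM unlabelled arrestin peptide for full effect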
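System: GST-AP2 R879A glutathione beads; medium: PBS, Tween 20 0.05%, BSA 0.1%; reagent: fluorescein-tagged arrestin peptide at 50 nM final; schedule: pre-incubation 12 min, peptide binding 1 h, room temperature; detection: flow cytometry, FL1 (488/535 nm); read-out: inhibition as reduced fluorescein signal on beads, percent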
ATG4B inh = blocks human ATG4B protease cleavage of LC3 substrate | Q9Y4P1 | ATG4B cleavage of LC3-PLA2, NBD-HPC fluorescence, 1 h | inhibition, % at 8.33 µM | 0.51% of 340,000 active | AID 504462; in the data active = inhibition above about 40%
Granule exo inh = lytic granule exocytosis inhibition; 0.66% of 360,000 active; TALL-104 LAMP-1 surface exposure, flow cytometry; cells stimulated with thapsigargin and PMA; inhibition, % at 10 µM;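 active = inhibition above about 55%, limit read from the data; inconclusive = no clear call, values can overlap the other calls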
Myeloid diff 2 = myeloid differentiation induction; 1% of 360,000 active; calls only at 10 µM; ER-HoxA9 myeloid progenitors, lysozyme-GFP differentiation, flow cytometry; AID 624256;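 active = normalized GFP-positive differentiation at or above the plate's own cutoff, the solvent-only control mean plus 3 SD; inconclusive = no clear call, values can overlap the other calls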;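 note: cells exposed to compound for four days before flow analysis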
NRP1-CendR mod = alters CendR peptide binding to human NRP-1. O14786. FAM-RPARPAR peptide binding to NRP-1, fluorescence polarization. inhibition, % at 25 µM. 0.85% of 360,000 active. AID 602438;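 active = inhibition or corrected inhibition above about 18%, plus a signal ratio from 0.5 to 1.5, limit read from the data, passing the limit was not always enough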
Active calls of the source: *; i = inactive; ? = inconclusive; . = no result given; + = active, no number. Rows were chosen to be rich in hits. Some 3.3% of all compounds tested hit in one or more screens of this group.

SMILES	ABCB6 inh MLPCN	Arr AP2 block	ATG4B inh	Granule exo inh	Myeloid diff 2	NRP1-CendR mod
CCSc1ccc2cc(OC)ccc2[n+]1CC	101	-13	-8	-2	+	1
Cc1occc1-c1nnc(SCC(=O)c2c(N)n(C3CC3)c(=O)[nH]c2=O)n1C	103	-1	6	-6	i	17
CCc1ccc(NS(=O)(=O)c2c(C(=O)N3CCCCCC3)c(C)n(C)c2C)cc1	94	-15	-2	-5	i	28*
Nc1ccc(-c2nc3cc(N)ccc3o2)cc1	97	50	-3	-4	i	-1
O=[N+]([O-])c1cnc(Sc2ccncn2)c([N+](=O)[O-])c1	106	.	.	68*	?	0
CN(C)c1ccc(N2[C@@H](CC(=O)O)c3cc(C(F)(F)F)ccc3S2(=O)=O)cc1	95	0	9	-19	i	25*
O=C(O)c1ccc(NC2=C(Cl)C(=O)c3ccccc3C2=O)cc1	91	-3	-2	70*	i	29*
CCN(CC(=O)Nc1ccc(OC)cc1)CC(=O)Nc1cccc(S(=O)(=O)N2CCOCC2)c1	101	.	.	-4	i	34*
Nc1cccc2c1C(=O)N(CC(=O)NC13CC4CC(CC(C4)C1)C3)C2=O	102	-24	-5	-6	i	-1
COc1cccc(-c2cccc3c2NC(=O)C3(C)Cc2cccc(F)c2)c1 (stereo unspecified)	96	.	.	0	i	-3
Cc1cccc(-n2ncc3c2CCCC3NC(=O)CCN2CCCO2)c1C (stereo unspecified)	101	19	6	-3	i	-3
Cc1sc2nc(COC(=O)c3ccc(N4CCCC4)c([N+](=O)[O-])c3)[nH]c(=O)c2c1C	137	-10	-8	5	+	-72
COc1ccc(NC(=O)CN2C(=O)NC3(CC(C)CC(C)(C)C3)C2=O)cc1S(=O)(=O)N1CCCCC1 (stereo unspecified)	96	-12	-14	-4	i	6
COC(=O)C[C@H]1C=C[C@@H](C(C(=O)OC)C(=O)OC)CN1C(C)=O	100	-5	.	-12	i	3
COC(=O)c1cc(CSc2ncnc3sccc23)oc1C	96	-10	6	2	i	-7
Clc1ccc2nnc(Cl)n2n1	90	-21	0	2	+	-9
CC(=O)Nc1ccc(C(=O)Nc2cccc(S(=O)(=O)N(C)c3ccccc3)c2)cc1	96	-17	-8	5	i	26*
CC(=O)Oc1ccc(C(=O)[C@H]2[C@H]3C(=O)N(c4ccc(C)cc4)C(=O)[C@H]3[C@@H]3C=CC=NN32)cc1	100	10	-8	-4	+	-51
COc1ccc(NC(=O)CN2C(=O)/C(=C3\SC(=S)N(CCC(=O)O)C3=O)c3ccccc32)cc1	96	31	0	1	i	16
CCN(CC(=O)Nc1cccc(S(=O)(=O)N2CCCC2)c1)CC(=O)Nc1ccccc1OC	93	-32	-13	-2	i	6
COc1ccc(CNC(=O)CN2CCN(c3ccccc3)CC2)cc1	102	27	-9	3	i	-1
Cc1ccc(C(=O)NNC(=O)CSc2nnc(C(C)C)n2C)cc1	100	-7	-14	3	i	20*
CC1=NOC(=O)/C1=C\c1ccc(-c2cccc(Cl)c2)o1	120	11	5	100*	i	-104
CCC(Sc1nc2n[nH]c(C)c2c(=N)n1-c1cccc(Cl)c1)C(=O)NCCOC (stereo unspecified)	96	0	-14	2	i	29*
CC(C)(C)c1cc(NCc2ccccn2)n2ncc(-c3ccc(Cl)cc3)c2n1	97	45	-9	14	i	2
SMILES	ABCB6 inh MLPCN	Arr AP2 block	ATG4B inh	Granule exo inh	Myeloid diff 2	NRP1-CendR mod
CCOC(=O)C1(C)C=C(Nc2ccc(NC(C)=O)cc2)C(=O)N1c1ccc(NC(C)=O)cc1 (stereo unspecified)	91	5	-9	16	i	11
CSCCC(NS(=O)(=O)c1ccc2c(c1)OCCO2)C(=O)N(C)Cc1ccc(C)cc1 (stereo unspecified)	103	-9	0	2	i	37*
COC(=O)c1ccc(C(c2c(C)n(C)n(-c3ccccc3)c2=O)c2c(C)n(C)n(-c3ccccc3)c2=O)cc1	96	-3	6	1	i	6
CC(C)Cc1nnc(NC(=O)CCC(=O)N2CCN(c3ccccc3)CC2)s1	97	2	-2	-1	i	8
CCc1nc2ccc(C(=O)NC3CCN(Cc4ccccc4)CC3)cn2c1N(C)Cc1cccs1	95	.	.	8	i	0
C[C@H](NC(=O)[C@H]1N2C(=O)c3ccccc3C2SC1(C)C)C(=O)NCc1ccncc1 (stereo partly specified)	101	-6	2	2	i	6
CCC1(c2ccc(F)cc2)NC(=O)N(CC(=O)Nc2cc(S(=O)(=O)N(C)C)ccc2Cl)C1=O (stereo unspecified)	100	13	-13	-5	i	6
Cn1c(N)c(C(=O)COC(=O)C2(c3ccccc3F)CCCC2)c(=O)n(C)c1=O	103	-4	-11	-3	i	32*
CCOC(=O)C1CCN(C(=O)c2ccc(Cl)c(S(=O)(=O)N3CCCC3)c2)CC1	94	0	6	-2	i	30*
O=C(/C=C(\O)c1ccc(Cl)cc1)C(=O)NNC(=O)C(O)(c1ccccc1)c1ccccc1	105	-9	42*	1	i	-78
CCn1c(=O)c(CCC(=O)NCCN2CCOCC2)c(C)c2c(C)nn(-c3cccc(C)c3)c21	97	-7	-2	13	i	28*
CC(NC(=O)c1cc(Br)cs1)C1CCCO1 (stereo unspecified)	100	30	-1	5	i	7
COc1cc(CN2CCN(Cc3ccc(SC)cc3)CC2)cc(OC)c1O	91	16	-13	-2	i	23*
O=C(O)C1CCCN1S(=O)(=O)c1ccccc1 (stereo unspecified)	100	4	5	2	+	2
C[C@@H]1ON(C)[C@H]2C[C@H]3c4[nH]c5ccccc5c4CCN3C[C@@H]12	107	.	.	-2	+	-8
O=S1(=O)C=C(SCCN2CCCCC2)c2ccccc21	94	34	5	63*	i	8
COC(=O)c1c(C)n(-c2ccccc2)c2ccc(O)cc12	96	6	6	-2	i	-2
CC(=O)Nc1sc2c(c1C(c1ccccc1Cl)N1CCN(CCO)CC1)CCCC2 (stereo unspecified)	105	0	-10	5	+	-11
CC1CCCCC1NC(=O)CSc1ncnc2sccc12 (stereo unspecified)	93	.	.	1	i	22*
Cc1nc(N2CCc3ccccc3C2)[nH]c(=O)c1Cc1ccccc1	99	6	3	0	i	-5
COc1ccc(C(=O)NC2CCCc3ccccc32)cc1[N+](=O)[O-] (stereo unspecified)	100	5	9	6	i	3
